Tests used:
[1] = melting temperature; fluorescence melt of hairpins on a sequencing array, two-state fit, raised by 9.35 °C to match UV melts; conditions: sodium 0.088 M
In short: (§1)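 Melting temperature and folding enthalpy were obtained by bootstrapped two-state fitting. Fits used Cy3 fluorescence of library hairpins with annealed Cy3 and quencher oligos on a sequenced MiSeq flow cell, imaged in 50 mM Na-HEPES pH 8.0, 25 mM NaCl in 2.5 °C steps up to 60 °C and normalised to pre-quench Cy3 and control constructs. Four replicates were combined by inverse-variance weighting, and fitted temperatures were raised by 9.35 °C to match UV melts.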

[2] = folding enthalpy; higher = less favourable; fluorescence melt of hairpins on a sequencing array, two-state fit; conditions: sodium 0.088 M
In short: as §1

GATCGAGTGGTCGATC ((((((....))))))
Tm [1]: 53.9 °C
folding enthalpy [2]: -8.38 kcal/mol

GATCGAGTTCTCGATC ((((((....))))))
Tm [1]: 55.9 °C
folding enthalpy [2]: -39.6 kcal/mol

GATCGAGTTTTCGATC ((((((....))))))
Tm [1]: 54.2 °C
folding enthalpy [2]: -41.8 kcal/mol

GATCGATAAGTCGATC ((((((....))))))
Tm [1]: 52.5 °C
folding enthalpy [2]: -44 kcal/mol

GATCGATATGTCGATC ((((((....))))))
Tm [1]: 55 °C
folding enthalpy [2]: -41.9 kcal/mol

GATCGATATTTCGATC ((((((....))))))
Tm [1]: 53.1 °C
folding enthalpy [2]: -44.3 kcal/mol

GATCGATCGTCGATC ((((((...))))))
Tm [1]: 51.7 °C
folding enthalpy [2]: -28.7 kcal/mol

GATCGATCGTTCGATC ((((((....))))))
Tm [1]: 53.5 °C
folding enthalpy [2]: -36 kcal/mol

GATCGATGTTCGATC ((((((...))))))
Tm [1]: 51 °C
folding enthalpy [2]: -29.4 kcal/mol

GATCGATTATCGATC ((((((...))))))
Tm [1]: 52.7 °C
folding enthalpy [2]: -38.5 kcal/mol

GATCGATTGCTCGATC ((((((....))))))
Tm [1]: 51.2 °C
folding enthalpy [2]: -31.9 kcal/mol

GATCGATTGTCGATC ((((((...))))))
Tm [1]: 51.3 °C
folding enthalpy [2]: -35.5 kcal/mol

GATCGATTTATCGATC ((((((....))))))
Tm [1]: 59.7 °C
folding enthalpy [2]: -44.8 kcal/mol

GATCGCAACTGCGATC ((((((....))))))
Tm [1]: 69.2 °C
folding enthalpy [2]: -33.8 kcal/mol

GATCGCAAGAGCGATC ((((((....))))))
Tm [1]: 67.8 °C
folding enthalpy [2]: -34 kcal/mol

GATCGCACCGGCGATC ((((((....))))))
Tm [1]: 68.3 °C
folding enthalpy [2]: -33.7 kcal/mol

GATCGCACTTGCGATC ((((((....))))))
Tm [1]: 69.1 °C
folding enthalpy [2]: -32.3 kcal/mol

GATCGCAGTCGCGATC ((((((....))))))
Tm [1]: 68.5 °C
folding enthalpy [2]: -34.5 kcal/mol

GATCGCAGTTGCGATC ((((((....))))))
Tm [1]: 68.6 °C
folding enthalpy [2]: -41.1 kcal/mol

GATCGCATTGGCGATC ((((((....))))))
Tm [1]: 68.8 °C
folding enthalpy [2]: -33.2 kcal/mol

GATCGCCAGGCGATC ((((((...))))))
Tm [1]: 67.1 °C
folding enthalpy [2]: -35.1 kcal/mol

GATCGCCAGTGCGATC ((((((....))))))
Tm [1]: 64.4 °C
folding enthalpy [2]: -34.9 kcal/mol

GATCGCCATCGCGATC ((((((....))))))
Tm [1]: 65 °C
folding enthalpy [2]: -31.5 kcal/mol

GATCGCCCATGCGATC ((((((....))))))
Tm [1]: 67.6 °C
folding enthalpy [2]: -36.2 kcal/mol

GATCGCCCCCGCGATC ((((((....))))))
Tm [1]: 66.8 °C
folding enthalpy [2]: -37.6 kcal/mol

GATCGCCCCTGCGATC ((((((....))))))
Tm [1]: 67.2 °C
folding enthalpy [2]: -33.6 kcal/mol

GATCGCCCGGCGATC ((((((...))))))
Tm [1]: 68.5 °C
folding enthalpy [2]: -40.9 kcal/mol

GATCGCCCTGCGATC ((((((...))))))
Tm [1]: 67.8 °C
folding enthalpy [2]: -32 kcal/mol

GATCGCCGAAAGGCAATC (((.(((....))).)))
Tm [1]: 44.8 °C
folding enthalpy [2]: -17.1 kcal/mol

GATCGCCGAAAGGCCATC (((.(((....))).)))
Tm [1]: 38.6 °C
folding enthalpy [2]: -14.5 kcal/mol

GATCGCCGCCGCGATC ((((((....))))))
Tm [1]: 66.6 °C
folding enthalpy [2]: -36 kcal/mol

GATCGCCGTTGCGATC ((((((....))))))
Tm [1]: 66.2 °C
folding enthalpy [2]: -53.2 kcal/mol

GATCGCCTCGCGATC ((((((...))))))
Tm [1]: 68.7 °C
folding enthalpy [2]: -30.2 kcal/mol

GATCGCCTGGCGATC ((((((...))))))
Tm [1]: 67.9 °C
folding enthalpy [2]: -35.7 kcal/mol

GATCGCCTTTGCGATC ((((((....))))))
Tm [1]: 67.8 °C
folding enthalpy [2]: -38.6 kcal/mol

GATCGCGAAAGCGAATC ((((((....))).)))
Tm [1]: 52.5 °C
folding enthalpy [2]: -14 kcal/mol

GATCGCGAAAGCGAGATC ((((((....)))..)))
Tm [1]: 60.6 °C
folding enthalpy [2]: -13.8 kcal/mol

GATCGCGAAAGCGGCATC ((((((....)))..)))
Tm [1]: 32.1 °C
folding enthalpy [2]: -7.52 kcal/mol

GATCGCGAAAGCGTAATC ((((((....)))..)))
Tm [1]: 29.2 °C
folding enthalpy [2]: -8.8 kcal/mol

GATCGCGAAAGCGTCATC ((((((....)))..)))
Tm [1]: 33.8 °C
folding enthalpy [2]: -7.57 kcal/mol

GATCGCGATTGCGATC ((((((....))))))
Tm [1]: 68.7 °C
folding enthalpy [2]: -34.2 kcal/mol

GATCGCGGAAACGCAATC (((.(((....))).)))
Tm [1]: 41.3 °C
folding enthalpy [2]: -22.6 kcal/mol

GATCGCGGAAACGCGGTC ((.((((....)))).))
Tm [1]: 62.8 °C
folding enthalpy [2]: -22.8 kcal/mol

GATCGCGTGGCGATC ((((((...))))))
Tm [1]: 69 °C
folding enthalpy [2]: -32.6 kcal/mol

GATCGCGTGTGCGATC ((((((....))))))
Tm [1]: 68.5 °C
folding enthalpy [2]: -29.3 kcal/mol

GATCGCTAAAGCGATC ((((((....))))))
Tm [1]: 67.1 °C
folding enthalpy [2]: -27.7 kcal/mol

GATCGCTACTGCGATC ((((((....))))))
Tm [1]: 68.5 °C
folding enthalpy [2]: -34.5 kcal/mol

GATCGCTAGAGCGATC ((((((....))))))
Tm [1]: 67.6 °C
folding enthalpy [2]: -34.2 kcal/mol

GATCGCTAGGCGATC ((((((...))))))
Tm [1]: 68.4 °C
folding enthalpy [2]: -36.8 kcal/mol

GATCGCTCAGGCGATC ((((((....))))))
Tm [1]: 67.9 °C
folding enthalpy [2]: -36.1 kcal/mol

GATCGCTCGGGCGATC ((((((....))))))
Tm [1]: 69.2 °C
folding enthalpy [2]: -38.6 kcal/mol

GATCGCTCGTGCGATC ((((((....))))))
Tm [1]: 67.2 °C
folding enthalpy [2]: -41.6 kcal/mol

GATCGCTGAGGCGATC ((((((....))))))
Tm [1]: 68.5 °C
folding enthalpy [2]: -38.1 kcal/mol

GATCGCTTACGCGATC ((((((....))))))
Tm [1]: 68.6 °C
folding enthalpy [2]: -31.8 kcal/mol

GATCGCTTATGCGATC ((((((....))))))
Tm [1]: 68.1 °C
folding enthalpy [2]: -33.8 kcal/mol

GATCGCTTCCGCGATC ((((((....))))))
Tm [1]: 67.2 °C
folding enthalpy [2]: -36 kcal/mol

GATCGCTTGGGCGATC ((((((....))))))
Tm [1]: 69.1 °C
folding enthalpy [2]: -27.7 kcal/mol

GATCGGAAACGATC (((((....)))))
Tm [1]: 55.1 °C
folding enthalpy [2]: -28.7 kcal/mol

GATCGGAAATCCGATC ((((((....))))))
Tm [1]: 54.5 °C
folding enthalpy [2]: -44.8 kcal/mol

GATCGGAAGGCCGATC ((((((....))))))
Tm [1]: 53.9 °C
folding enthalpy [2]: -35.7 kcal/mol

GATCGGAATCCCGATC ((((((....))))))
Tm [1]: 53.9 °C
folding enthalpy [2]: -36.3 kcal/mol

GATCGGACAGCCGATC ((((((....))))))
Tm [1]: 52.4 °C
folding enthalpy [2]: -36.9 kcal/mol

GATCGGACCACCGATC ((((((....))))))
Tm [1]: 56.9 °C
folding enthalpy [2]: -37.2 kcal/mol

GATCGGACCCCCGATC ((((((....))))))
Tm [1]: 54.7 °C
folding enthalpy [2]: -32.9 kcal/mol

GATCGGACCGCCGATC ((((((....))))))
Tm [1]: 54.6 °C
folding enthalpy [2]: -39.9 kcal/mol

GATCGGACGGCCGATC ((((((....))))))
Tm [1]: 59.3 °C
folding enthalpy [2]: -45.5 kcal/mol

GATCGGAGACCGATC ((((((...))))))
Tm [1]: 56.7 °C
folding enthalpy [2]: -30.9 kcal/mol

GATCGGAGGGCCGATC ((((((....))))))
Tm [1]: 55.1 °C
folding enthalpy [2]: -37.3 kcal/mol

GATCGGAGTCCCGATC ((((((....))))))
Tm [1]: 55.3 °C
folding enthalpy [2]: -33.8 kcal/mol

GATCGGAGTCCGATC ((((((...))))))
Tm [1]: 54 °C
folding enthalpy [2]: -38.6 kcal/mol

GATCGGATCACCGATC ((((((....))))))
Tm [1]: 57.5 °C
folding enthalpy [2]: -34 kcal/mol

GATCGGCAAGCCGATC ((((((....))))))
Tm [1]: 67 °C
folding enthalpy [2]: -30.5 kcal/mol

GATCGGCACACCGATC ((((((....))))))
Tm [1]: 59 °C
folding enthalpy [2]: -39.6 kcal/mol

GATCGGCACCCCGATC ((((((....))))))
Tm [1]: 56.6 °C
folding enthalpy [2]: -31.8 kcal/mol

GATCGGCACGCCGATC ((((((....))))))
Tm [1]: 67.8 °C
folding enthalpy [2]: -31.6 kcal/mol

GATCGGCATGCCGATC ((((((....))))))
Tm [1]: 67.4 °C
folding enthalpy [2]: -44.7 kcal/mol

GATCGGCATTCCGATC ((((((....))))))
Tm [1]: 57 °C
folding enthalpy [2]: -37.6 kcal/mol

GATCGGCCCACCGATC ((((((....))))))
Tm [1]: 58.2 °C
folding enthalpy [2]: -41.5 kcal/mol

GATCGGCCGCCCGATC ((((((....))))))
Tm [1]: 60.5 °C
folding enthalpy [2]: -40.4 kcal/mol

GATCGGCCTCCCGATC ((((((....))))))
Tm [1]: 55.8 °C
folding enthalpy [2]: -35 kcal/mol

GATCGGCGAAAGCCAATC (((.(((....))).)))
Tm [1]: 43.7 °C
folding enthalpy [2]: -17.1 kcal/mol

GATCGGCGACCCGATC ((((((....))))))
Tm [1]: 55.6 °C
folding enthalpy [2]: -34.2 kcal/mol

GATCGGCGACCGATC ((((((...))))))
Tm [1]: 56.4 °C
folding enthalpy [2]: -34.2 kcal/mol

GATCGGCGGCCCGATC ((((((....))))))
Tm [1]: 55.5 °C
folding enthalpy [2]: -35.4 kcal/mol

GATCGGCGGCCGATC ((((((...))))))
Tm [1]: 58.1 °C
folding enthalpy [2]: -49.3 kcal/mol

GATCGGCGGGCCGATC ((((((....))))))
Tm [1]: 66.9 °C
folding enthalpy [2]: -38.9 kcal/mol

GATCGGCGTACCGATC ((((((....))))))
Tm [1]: 59.5 °C
folding enthalpy [2]: -38.2 kcal/mol

GATCGGCGTCCCGATC ((((((....))))))
Tm [1]: 55.4 °C
folding enthalpy [2]: -40.3 kcal/mol

GATCGGGAACCCGATC ((((((....))))))
Tm [1]: 63.7 °C
folding enthalpy [2]: -42.4 kcal/mol

GATCGGGACGCCGATC ((((((....))))))
Tm [1]: 59.5 °C
folding enthalpy [2]: -36.6 kcal/mol

GATCGGGCAACCGATC ((((((....))))))
Tm [1]: 65.4 °C
folding enthalpy [2]: -34.4 kcal/mol

GATCGGGCAGCCGATC ((((((....))))))
Tm [1]: 59.3 °C
folding enthalpy [2]: -40.3 kcal/mol

GATCGGGCCACCGATC ((((((....))))))
Tm [1]: 67.5 °C
folding enthalpy [2]: -39.5 kcal/mol

GATCGGGCTCCGATC ((((((...))))))
Tm [1]: 58.3 °C
folding enthalpy [2]: -35.8 kcal/mol

GATCGGGGAAACCTGATC ((((.((....)).))))
Tm [1]: 49.2 °C
folding enthalpy [2]: -43.8 kcal/mol

Reference: the array DNA melting data of Ke et al. (doi:10.1101/2024.01.08.574731)
